Test results published in ChEMBL document CHEMBL2380254, “Optimization of tocotrienols as antiproliferative and antimigratory leads” (Eur J Med Chem, 2013).

Legend:
SK-MEL-5 = test: Growth inhibition of human SK-MEL-5 cells assessed as cell growth at 10 uM after 48 hrs by sulforhodamine B assay; assay type: functional; conditions: SK-MEL-5, 48 h, read-out: Activity
In short: (§1)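 Single-dose NCI-60 screen: adherent cells in RPMI 1640 with 5% FBS were exposed to 10 µM for 48 h at 37 °C after a 24 h preincubation. They were fixed in situ with cold TCA (10% final), stained with 0.4% SRB in 1% acetic acid, solubilized in 10 mM Tris base, and read at 515 nm. Percent growth was taken relative to time-zero and control plates.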

MDA-MB-231 [1] = test: Growth inhibition of human MDA-MB-231 cells after 48 hrs by sulforhodamine B assay; assay type: functional; conditions: MDA-MB-231, 48 h
In short: (§2)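 NCI-60 panel cells grown in RPMI 1640 with 5% FBS and 2 mM L-glutamine, seeded at 5000–40,000 cells/well and preincubated 24 h. Five 10-fold dilutions (0.001–100 µM) from DMSO stocks were added for 48 h at 37 °C. Adherent cells were fixed with cold TCA (10% final) for 60 min at 4 °C, stained with 0.4% SRB, and read at 515 nm. GI50 was set where 100×(T−T0)/(C−T0)=50.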

M14 = test: Growth inhibition of human M14 cells assessed as cell growth at 10 uM after 48 hrs by sulforhodamine B assay; assay type: functional; conditions: M14, 48 h, read-out: Activity
In short: (§3)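 NCI-60 single-dose screen at 10 µM: cells in RPMI 1640 with 5% FBS, preincubated 24 h, then exposed 48 h at 37 °C. TCA fixation (16% final for suspension cells), SRB staining, absorbance 515 nm. Percent growth relative to time-zero and untreated control plates; negative values indicate cell kill.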

NCI-H226 = test: Growth inhibition of human NCI-H226 cells after 48 hrs by sulforhodamine B assay; assay type: functional; conditions: NCI-H226, 48 h; in short: as §2
SF-295 = test: Growth inhibition of human SF295 cells after 48 hrs by sulforhodamine B assay; assay type: functional; conditions: SF-295, 48 h; in short: as §2
COLO 205 = test: Growth inhibition of human COLO205 cells after 48 hrs by sulforhodamine B assay; assay type: functional; conditions: COLO 205, 48 h
In short: (§4)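 NCI-60 screen: cells in RPMI 1640 with 5% FBS and 2 mM glutamine, 5000–40,000 cells/well, preincubated 24 h. Five concentrations (10-fold dilutions; 100 to 0.001 µM) applied for 48 h at 37 °C. TCA fixation, SRB stain, absorbance at 515 nm. Time-zero plates included; GI50 where 100×(T−T0)/(C−T0)=50.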

MDA-MB-231 [2] = test: Growth inhibition of human MDA-MB-231 cells assessed as cell growth at 10 uM after 48 hrs by sulforhodamine B assay; assay type: functional; conditions: MDA-MB-231, 48 h, read-out: Activity; in short: as §1
TK-10 = test: Growth inhibition of human TK10 cells assessed as cell growth at 10 uM after 48 hrs by sulforhodamine B assay; assay type: functional; conditions: TK-10, 48 h, read-out: Activity
In short: (§5)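 Single-dose NCI-60 test at 10 µM. Cells were grown in RPMI 1640 with 5% FBS and 2 mM L-glutamine, preincubated 24 h, with T0 plates TCA-fixed. Exposure was 48 h at 37 °C, 5% CO2. Cells were fixed with cold TCA (final 10%, 4 °C, 60 min), stained with SRB and read at 515 nm. Percent growth was taken relative to T0 and untreated control; negative values denote cell kill.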

SK-MEL-28 = test: Growth inhibition of human SK-MEL-28 cells assessed as cell growth at 10 uM after 48 hrs by sulforhodamine B assay; assay type: functional; conditions: SK-MEL-28, 48 h, read-out: Activity; in short: as §1
K562 = test: Growth inhibition of human K562 cells after 48 hrs by sulforhodamine B assay; assay type: functional; conditions: K562, 48 h; in short: as §4
NCI-H23 = test: Growth inhibition of human NCI-H23 cells assessed as cell growth at 10 uM after 48 hrs by sulforhodamine B assay; assay type: functional; conditions: NCI-H23, 48 h, read-out: Activity; in short: as §1
SF-268 = test: Growth inhibition of human SF268 cells assessed as cell growth at 10 uM after 48 hrs by sulforhodamine B assay; assay type: functional; conditions: SF-268, 48 h, read-out: Activity; in short: as §1
MCF7 = test: Growth inhibition of human MCF7 cells after 48 hrs by sulforhodamine B assay; assay type: functional; conditions: MCF7, 48 h; in short: as §2
U-251 = test: Growth inhibition of human U251 cells assessed as cell growth at 10 uM after 48 hrs by sulforhodamine B assay; assay type: functional; conditions: U-251, 48 h, read-out: Activity; in short: as §5
SK-MEL-2 = test: Growth inhibition of human SK-MEL-2 cells after 48 hrs by sulforhodamine B assay; assay type: functional; conditions: SK-MEL-2, 48 h; in short: as §2
KM12 = test: Growth inhibition of human KM12 cells assessed as cell growth at 10 uM after 48 hrs by sulforhodamine B assay; assay type: functional; conditions: KM12, 48 h, read-out: Activity; in short: as §3
NCI-H322M = test: Growth inhibition of human NCI-H322M cells after 48 hrs by sulforhodamine B assay; assay type: functional; in short: as §2
RXF 393 [3] = test: Growth inhibition of human RXF393 cells assessed as cell growth at 10 uM after 48 hrs by sulforhodamine B assay; assay type: functional; conditions: RXF 393, 48 h, read-out: Activity; in short: as §1
MCF-10A = test: Antiproliferative activity against human MCF10A cells by MTT assay; assay type: cell-based
In short: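 MCF10A kept in DMEM/F12 with 5% horse serum, hydrocortisone, cholera toxin, insulin and EGF, plated at 10 × 10^4 cells/well. Compounds from DMSO stock (final DMSO <0.1%, equal across groups) fed in serum-free media. Viable cell number by MTT; IC50 by non-linear regression.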

RXF 393 [4] = test: Growth inhibition of human RXF393 cells after 48 hrs by sulforhodamine B assay; assay type: functional; conditions: RXF 393, 48 h; in short: as §2
HOP-62 = test: Growth inhibition of human HOP62 cells after 48 hrs by sulforhodamine B assay; assay type: functional; conditions: HOP-62, 48 h; in short: as §4
MDA-MB-468 = test: Growth inhibition of human MDA-MB-468 cells after 48 hrs by sulforhodamine B assay; assay type: functional; conditions: MDA-MB-468, 48 h; in short: as §2
MDA-MB-231 [5] = test: Antiproliferative activity against human MDA-MB-231 cells by MTT assay; assay type: functional, cell-based
In short: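 Cells plated at 8 × 10^3/well (MDA-MB-231) or 10^4/well (MCF7) in 96-well plates. Compounds fed in media with 5% FBS (MDA-MB-231) or 1% FBS (MCF7). MTT read-out of viable cells.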

SW-620 = test: Growth inhibition of human SW620 cells after 48 hrs by sulforhodamine B assay; assay type: functional; conditions: SW-620, 48 h
In short: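 NCI-60 five-dose screen. Cells were grown in RPMI 1640 with 5% FBS and 2 mM L-glutamine, plated at 5000–40,000 cells/well and incubated 24 h before dosing, with T0 plates TCA-fixed. DMSO stocks were diluted to doses of […] and exposed 48 h at 37 °C, 5% CO2. Cells were fixed with cold TCA (final 10%, 60 min, 4 °C), stained with 0.4% SRB in 1% acetic acid for 10 min, solubilized in 10 mM trizma base and read at 515 nm. GI50 is where 100×(T−T0)/(C−T0)=50.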

| Structure (SMILES) | growth at 10 µM (SK-MEL-5) [%] | GI50 (MDA-MB-231 [1]) [µM] | growth at 10 µM (M14) [%] | GI50 (NCI-H226) [µM] | GI50 (SF-295) [µM] | GI50 (COLO 205) [µM] | growth at 10 µM (MDA-MB-231 [2]) [%] | growth at 10 µM (TK-10) [%] | growth at 10 µM (SK-MEL-28) [%] | GI50 (K562) [µM] | growth at 10 µM (NCI-H23) [%] | growth at 10 µM (SF-268) [%] | GI50 (MCF7) [µM] | growth at 10 µM (U-251) [%] | GI50 (SK-MEL-2) [µM] | growth at 10 µM (KM12) [%] | GI50 (NCI-H322M) [µM] | GI50 (RXF 393 [4]) [µM] | GI50 (HOP-62) [µM] | GI50 (MDA-MB-468) [µM] | also measured |
| --- | --- | --- | --- | --- | --- | --- | --- | --- | --- | --- | --- | --- | --- | --- | --- | --- | --- | --- | --- | --- | --- |
| CC(C)=CCC/C(C)=C/CC/C(C)=C/CC[C@]1(C)CCc2c3c(cc(C)c2O1)OCN(CCCCCCO)C3 | 20.9 | 0.782 | -90.8 | 5.27 | 0.602 | 0.717 | -28.4 | 88.4 | -49.6 | 0.81 | -22.3 | -80.2 | 0.579 | -91.9 | 5.66 | -79.1 | 3.75 | 0.546 | 0.877 | 0.629 | growth at 10 µM (RXF 393 [3]): -95.6%; IC50 (MCF-10A): 2.5 µM; IC50 (MDA-MB-231 [5]): > 5 µM |
| COc1ccc(CCN2COc3cc(C)c4c(c3C2)CC[C@@](C)(CC/C=C(\C)CC/C=C(\C)CCC=C(C)C)O4)cc1OC | 90 | 1.94 | -19.5 | 2 | 2.01 | 1.79 | 13.2 | 97.7 | -55.6 | – | 50.7 | -75.2 | 1.54 | -71.3 | 2.63 | -82.6 | 2.71 | 1.36 | 1.76 | 1.46 | GI50 (SW-620): 2 µM |
| CC(C)=CCC/C(C)=C/CC/C(C)=C/CC[C@]1(C)CCc2c3c(cc(C)c2O1)OCN(CCCCO)C3 | 37.1 | 17.9 | -45.8 | 15.3 | 18.2 | 3.05 | -48.2 | 88.4 | 0.63 | 7.42 | 54.8 | -70.5 | – | -90.5 | 18.9 | -89.5 | 17.2 | 4.68 | 16.2 | 15.1 | growth at 10 µM (RXF 393 [3]): -96.3%; IC50 (MCF-10A): 4.2 µM; IC50 (MDA-MB-231 [5]): > 5 µM |
| CC(C)=CCC/C(C)=C/CC/C(C)=C/CC[C@]1(C)CCc2c3c(cc(C)c2O1)OCN(CCCCCCCCO)C3 | 19.1 | 1.1 | -94.7 | 5.17 | 1.02 | 0.886 | -69.6 | 51.2 | -89.2 | 0.772 | -20.7 | -83.1 | 0.515 | -95.8 | 5.59 | -88.1 | 5.13 | 0.551 | 2.7 | 0.591 | growth at 10 µM (RXF 393 [3]): -97.1%; IC50 (MCF-10A): 1.7 µM; IC50 (MDA-MB-231 [5]): 11.7 µM |
| CC(C)=CCC/C(C)=C/CC/C(C)=C/CC[C@]1(C)CCc2c3c(c(C)c(C)c2O1)OCN(CCCCCCCCO)C3 | 83.7 | 2.89 | -24 | 2.79 | 3.16 | 2.78 | 40.7 | 93.5 | 82.9 | 3.5 | 56.1 | 54.9 | 2.59 | 34 | 3.01 | 15.7 | 2.7 | 2.45 | 2.81 | 2.57 | growth at 10 µM (RXF 393 [3]): -10.7%; IC50 (MCF-10A): 2 µM; IC50 (MDA-MB-231 [5]): > 20 µM |
| CC(C)=CCC/C(C)=C/CC/C(C)=C/CC[C@]1(C)CCc2c3c(c(C)c(C)c2O1)OCN(CCCCO)C3 | 91 | 2.34 | 65.4 | > 10 | 2.08 | 2.09 | 37.9 | 101 | 106 | 2.46 | 93.5 | 75.2 | 1.78 | 14.8 | > 10 | 27.3 | > 10 | 5.63 | 5.95 | 2.53 | growth at 10 µM (RXF 393 [3]): 78.2%; IC50 (MDA-MB-231 [5]): 13.8 µM |
